The source made the active and inactive calls. The calls are words filed in the database; no cut-off is given here.
What was measured:
Format in all cases: functional
[1] = Antioxidant activity in BALB/c mouse BM cells assessed as inhibition of ROS production; conditions: Bone marrow cell
Method in brief: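 Whole bone marrow cells flushed from tibias and femurs with phenol red-free HBSS pH 7.4, strained through 70 µm, 1 × 10^6 cells/mL. L-012 (40 µM final) and horseradish peroxidase (8 µg/ml final) added; cells mixed with compound from DMSO stock (1% DMSO final). Luminescence read 60 min every 2 min at 37°C; area under curve gives total signal; IC25 from % inhibition versus log concentration, 5–7 concentrations.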

[2] = Antioxidant activity assessed as inhibition of superoxide production by xanthine/xanthine oxidase method
Method in brief: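 Superoxide generated from 500 µM xanthine with 3.75 mU/mL xanthine oxidase in 0.1 M phosphate buffer pH 7.5, detected as reduction of 500 µM NBT to monoformazan at 560 nm, 25°C, as rate of absorbance change. IC25 from rate versus log concentration, 5–7 concentrations, top concentration 50 µM.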

[3] = tested on: Radical scavenging activity; test: Antioxidant activity assessed as DPPH radical scavenging activity after 20 min
Method in brief: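 Percent antiradical activity = (1 − sample/blank absorbance)×100; IC25 from logarithmic regression over 5–6 concentrations; highest concentration tested 400 µM.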

Row | SMILES | IC25 [1] | IC25 [2] | IC25 [3] | Activity [2] | Activity [3]
1 | O=c1c(O)c(-c2ccc(O)c(O)c2)oc2ccccc12 | 1.75 µM | 0.68 µM | 0.7 µM |  | 
2 | O=c1cc(-c2cccc(O)c2)oc2c(O)c(O)ccc12 | 0.8 µM | 2.4 µM | 2.7 µM |  | 
3 | COc1cccc2oc(-c3ccc(O)cc3)cc(=O)c12 | 1270 µM |  |  | inactive | inactive
4 | O=c1cc(-c2ccccc2O)oc2cc(O)cc(O)c12 | 5.7 µM |  |  | inactive | inactive
5 | COc1c(-c2ccccc2)oc2cc(O)ccc2c1=O | 1050 µM |  |  | inactive | inactive
6 | COc1ccc2c(=O)cc(-c3ccccc3)oc2c1O | 3.1 µM |  |  | inactive | inactive
7 | O=c1cc(-c2ccccc2O)oc2c(O)c(O)ccc12 | 0.52 µM | 1.2 µM | 2.1 µM |  | 
8 | COc1ccccc1-c1oc2ccccc2c(=O)c1O | 49 µM |  |  |  | inactive
9 | COc1cc([C@@H]2Oc3cc([C@@H]4Oc5cc(O)cc(O)c5C(=O)[C@H]4O)ccc3O[C@H]2CO)ccc1O | 140 µM | 7.7 µM | 61.4 µM |  | 
10 | COc1cc(-c2cc(=O)c3ccccc3o2)ccc1O | 14.5 µM |  |  | inactive | inactive
11 | COc1ccc(-c2cc(=O)c3c(O)cc(O[C@@H]4O[C@H](CO[C@@H]5O[C@@H](C)[C@H](O)[C@@H](O)[C@H]5O)[C@@H](O)[C@H](O)[C@H]4O)cc3o2)cc1O |  |  |  | inactive | inactive
12 | COc1ccc(-c2oc3ccc(C)cc3c(=O)c2O)cc1OC |  |  | 89 µM |  | 
13 | COc1ccc(C2CC(=O)c3c(O)cc(O[C@@H]4O[C@H](CO[C@@H]5O[C@@H](C)[C@H](O)[C@@H](O)[C@H]5O)[C@@H](O)[C@H](O)[C@H]4O)cc3O2)cc1O (stereo not given in full) |  |  |  | inactive | inactive
14 | C[C@@H]1O[C@@H](OC[C@H]2O[C@@H](Oc3c(-c4ccc(O)c(O)c4)oc4cc(O)cc(O)c4c3=O)[C@H](O)[C@@H](O)[C@@H]2O)[C@H](O)[C@H](O)[C@H]1O |  | 4.5 µM | 12.2 µM |  | 
15 | O=c1c(O)c(-c2ccc(O)cc2)oc2ccc(O)cc12 |  |  | 4.5 µM |  | 
16 | O=c1cc(-c2ccc(O)c(O)c2)oc2cccc(O)c12 |  |  | 1.5 µM |  | 
17 | O=c1cc(-c2cccc(O)c2O)oc2ccccc12 |  |  | 0.5 µM |  | 
18 | O=C1CC(c2ccccc2O)Oc2ccccc21 (stereo not given) [2'-HYDROXY-FLAVANONE] | 5620 µM |  |  | inactive | inactive
19 | COc1c(-c2ccc(O)c(O)c2)oc2cc(O)cc(O)c2c1=O [3-O-METHYLQUERCETIN] | 58 µM | 3.6 µM | 5.9 µM |  | 
20 | O=C1CC(c2ccc(O)cc2)Oc2ccccc21 (stereo not given) [4'-HYDROXY-FLAVANONE] | 3300 µM |  |  | inactive | inactive

Row | SMILES | IC25 [1] | IC25 [2] | IC25 [3] | Activity [2] | Activity [3]
21 | COc1ccc(-c2cc(=O)c3c(O)cc(O)cc3o2)cc1 [ACACETIN] | 1180 µM | 16.3 µM |  |  | inactive
22 | O=c1cc(-c2ccc(O)cc2)oc2cc(O)cc(O)c12 [APIGENIN] | 113 µM |  |  | inactive | inactive
23 | CN1CCc2cccc3c2[C@H]1Cc1ccc(O)c(O)c1-3 [APOMORPHINE] |  | 16.2 µM |  |  | 
24 | O=c1cc(-c2ccccc2)oc2cc(O)c(O)c(O)c12 [BAICALEIN] | 10.4 µM | 2.6 µM | 1.5 µM |  | 
25 | COc1ccc(-c2coc3cc(O)cc(O)c3c2=O)cc1 [BIOCHANIN] | 33 µM |  |  | inactive | inactive
26 | O=c1cc(-c2ccccc2)oc2cc(O)cc(O)c12 [CHRYSIN] | 4480 µM |  |  | inactive | inactive
27 | Oc1cc(O)c2c(c1)O[C@H](c1ccc(O)c(O)c1)[C@@H](O)C2 [CIANIDANOL] | 168 µM | 45.8 µM | 33.3 µM |  | 
28 | O=c1c(O)c(-c2ccc(O)c(O)c2)oc2cc(O)ccc12 [FISETIN] | 31 µM | 2.7 µM | 7.9 µM |  | 
29 | O=c1c(O)c(-c2ccccc2)oc2cc(O)cc(O)c12 [GALANGIN] | 4.3 µM |  | 86.4 µM | inactive | 
30 | COc1ccc([C@@H]2CC(=O)c3c(O)cc(O)cc3O2)cc1O [HESPERETIN] | 647 µM |  | 83 µM | inactive | 
31 | O=c1c(O)c(-c2ccc(O)cc2)oc2cc(O)cc(O)c12 [KAEMPFEROL] | 4 µM |  | 22.6 µM | inactive | 
32 | O=c1cc(-c2ccc(O)c(O)c2)oc2cc(O)cc(O)c12 [LUTEOLIN] | 13.7 µM | 6.9 µM | 12.1 µM |  | 
33 | O=c1c(O)c(-c2cc(O)c(O)c(O)c2)oc2cc(O)cc(O)c12 [MYRICETIN] | 5.2 µM | 6.8 µM | 41.8 µM |  | 
34 | O=C1C[C@@H](c2ccc(O)cc2)Oc2cc(O)cc(O)c21 [NARINGENIN] | 551 µM |  |  | inactive | inactive
35 | O=C(CCc1ccc(O)cc1)c1c(O)cc(O)cc1O [PHLORETIN] | 300 µM |  |  | inactive | inactive
36 | O=c1c(O)c(-c2ccc(O)c(O)c2)oc2cc(O)cc(O)c12 [QUERCETIN] | 3.5 µM | 3 µM | 8.1 µM |  | 
37 | O=c1c(O)c(-c2ccc(O)cc2)oc2cc(O)ccc12 [RESOKAEMPFEROL] | 23 µM | 48 µM | 4.1 µM |  | 
38 | Oc1ccc(/C=C/c2cc(O)cc(O)c2)cc1 [RESVERATROL] | 70 µM |  | 349 µM | inactive | 
39 | C[C@@H]1O[C@@H](O[C@H]2[C@H](Oc3cc(O)c4c(=O)cc(-c5ccc(O)cc5)oc4c3)O[C@H](CO)[C@@H](O)[C@@H]2O)[C@H](O)[C@H](O)[C@H]1O [RHOIFOLIN] | 201 µM | 7.2 µM |  |  | 
40 | COc1cc(O)c2c(=O)cc(-c3ccccc3)oc2c1 [TECHTOCHRYSIN] | 160 µM |  |  | inactive | inactive

— ChEMBL document CHEMBL1146339, “Improved quantitative structure-activity relationship models to predict antioxidant activity of flavonoids in chemical, enzymatic, and cellular systems” (Bioorg Med Chem, 2007)
